# Results reported in ChEMBL document CHEMBL4138104, “Indole carboxylic acid esters of melampomagnolide B are potent anticancer agents against both hematological and solid tumor cells” (Eur J Med Chem, 2017).
# Key:
# Type in all cases: functional
# [1] = Cytotoxicity against human M9-ENL1 cells assessed as reduction in cell viability by trypan blue staining-based assay
# Summary of the method: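 M9-ENL1 AML cells (MLL-ENL-transduced human blood cells) plated at 10^6 cells/mL in alpha-MEM with 5% human plasma, 20% FBS, SCF, IL-3, IL-7 and FLT3. Drug diluted from DMSO stock into PBS, final DMSO ≤0.5%. After 24 h exposure, dead cells assessed by trypan blue and by flow cytometry (Annexin V/PI or Annexin V/7-AAD). Viability normalized to vehicle; EC50 from dose-response curves; triplicate.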
# [2] = tested on: UO-31; assay: Growth inhibition of human UO31 cells incubated for 48 hrs by sulforhodamine B assay; settings: UO-31, 48 h
# Summary of the method: (§1)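 NCI-60 screen run at NCI. Cells grown in RPMI medium with 5% FBS and 2 mM L-glutamine, plated at 5,000–40,000 cells/well, and preincubated 24 h at 37 °C. Time-zero plates were TCA-fixed. Compounds came from DMSO stocks and were tested at five concentrations from 10^-4 to 10^-8 M for 48 h. Cells were then TCA-fixed, stained with 0.4% SRB, and OD read at 515 nm. GI50 is the concentration giving a 50% reduction in net protein increase versus control.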
# [3] = tested on: SF-295; assay: Growth inhibition of human SF295 cells incubated for 48 hrs by sulforhodamine B assay; settings: SF-295, 48 h
# Summary of the method: (§2)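 NCI-60 screen. Compounds were dosed at five concentrations spanning 10^-4 to 10^-8 M for 48 h at 37 °C. Cells were TCA-fixed, stained with 0.4% SRB and read at 515 nm against time-zero and vehicle controls. GI50 is the concentration giving a 50% reduction in net protein increase.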
# [4] = tested on: SK-OV-3; assay: Growth inhibition of human SKOV3 cells incubated for 48 hrs by sulforhodamine B assay; settings: SK-OV-3, 48 h; summary of the method: as §2
# [5] = tested on: SF-539; assay: Growth inhibition of human SF539 cells incubated for 48 hrs by sulforhodamine B assay; settings: SF-539, 48 h; summary of the method: as §2
# [6] = tested on: K562; assay: Growth inhibition of human K562 cells incubated for 48 hrs by sulforhodamine B assay; settings: K562, 48 h; summary of the method: as §2
# [7] = tested on: SW-620; assay: Growth inhibition of human SW620 cells incubated for 48 hrs by sulforhodamine B assay; settings: SW-620, 48 h; summary of the method: as §1
# [8] = tested on: MOLT-4; assay: Growth inhibition of human MOLT4 cells incubated for 48 hrs by sulforhodamine B assay; settings: MOLT-4, 48 h; summary of the method: as §2
# [9] = tested on: HCT-15; assay: Growth inhibition of human HCT15 cells incubated for 48 hrs by sulforhodamine B assay; settings: HCT-15, 48 h; summary of the method: as §2
# [10] = tested on: U-251; assay: Growth inhibition of human U251 cells incubated for 48 hrs by sulforhodamine B assay; settings: U-251, 48 h; summary of the method: as §1
# [11] = tested on: OVCAR-8; assay: Growth inhibition of human OVCAR8 cells incubated for 48 hrs by sulforhodamine B assay; settings: OVCAR-8, 48 h; summary of the method: as §2
# [12] = tested on: NCI-H322M; assay: Growth inhibition of human NCI-H322M cells incubated for 48 hrs by sulforhodamine B assay; summary of the method: as §2
# [13] = tested on: HT-29; assay: Growth inhibition of human HT-29 cells incubated for 48 hrs by sulforhodamine B assay; settings: HT-29, 48 h; summary of the method: as §2
# [14] = tested on: KM12; assay: Growth inhibition of human KM12 cells incubated for 48 hrs by sulforhodamine B assay; settings: KM12, 48 h; summary of the method: as §2
# [15] = tested on: SK-MEL-28; assay: Growth inhibition of human SK-MEL-28 cells incubated for 48 hrs by sulforhodamine B assay; settings: SK-MEL-28, 48 h; summary of the method: as §2
# [16] = tested on: NCI-H226; assay: Growth inhibition of human NCI-H226 cells incubated for 48 hrs by sulforhodamine B assay; settings: NCI-H226, 48 h; summary of the method: as §2
# [17] = tested on: LOX IMVI; assay: Growth inhibition of human LOXIMVI cells incubated for 48 hrs by sulforhodamine B assay; summary of the method: as §2
# [18] = tested on: HOP-92; assay: Growth inhibition of human HOP92 cells incubated for 48 hrs by sulforhodamine B assay; settings: HOP-92, 48 h; summary of the method: as §2
# [19] = tested on: SF-268; assay: Growth inhibition of human SF268 cells incubated for 48 hrs by sulforhodamine B assay; settings: SF-268, 48 h; summary of the method: as §2
# [20] = tested on: NCI-H23; assay: Growth inhibition of human NCI-H23 cells incubated for 48 hrs by sulforhodamine B assay; settings: NCI-H23, 48 h; summary of the method: as §2
# [21] = tested on: NCI-H522; assay: Growth inhibition of human NCI-H522 cells incubated for 48 hrs by sulforhodamine B assay; settings: NCI-H522, 48 h; summary of the method: as §2
# [22] = tested on: MCF7; assay: Growth inhibition of human MCF7 cells incubated for 48 hrs by sulforhodamine B assay; settings: MCF7, 48 h; summary of the method: as §2
# [23] = tested on: UACC-62; assay: Growth inhibition of human UACC62 cells incubated for 48 hrs by sulforhodamine B assay; settings: UACC-62, 48 h; summary of the method: as §1
# [24] = tested on: A498; assay: Growth inhibition of human A498 cells incubated for 48 hrs by sulforhodamine B assay; settings: A498, 48 h; summary of the method: as §2
# [25] = tested on: Malme-3M; assay: Growth inhibition of human MALME-3M cells incubated for 48 hrs by sulforhodamine B assay; summary of the method: as §2
# [26] = tested on: A549; assay: Growth inhibition of human A549/ATCC cells incubated for 48 hrs by sulforhodamine B assay; settings: A549, 48 h; summary of the method: as §2
# [27] = tested on: CCRF-CEM; assay: Growth inhibition of human CCRF-CEM cells incubated for 48 hrs by sulforhodamine B assay; summary of the method: as §2
# [28] = tested on: HCT-116; assay: Growth inhibition of human HCT116 cells incubated for 48 hrs by sulforhodamine B assay; settings: HCT-116, 48 h; summary of the method: as §2
# [29] = tested on: RPMI-8226; assay: Growth inhibition of human RPMI8226 cells incubated for 48 hrs by sulforhodamine B assay; settings: RPMI-8226, 48 h; summary of the method: as §2
# [30] = tested on: OVCAR-5; assay: Growth inhibition of human OVCAR5 cells incubated for 48 hrs by sulforhodamine B assay; settings: OVCAR-5, 48 h; summary of the method: as §2
# [31] = tested on: RXF 393; assay: Growth inhibition of human RXF393 cells incubated for 48 hrs by sulforhodamine B assay; settings: RXF 393, 48 h; summary of the method: as §2
# [32] = tested on: SN12C; assay: Growth inhibition of human SN12C cells incubated for 48 hrs by sulforhodamine B assay; summary of the method: as §2
# [33] = tested on: HL-60(TB); assay: Growth inhibition of human HL-60(TB) cells incubated for 48 hrs by sulforhodamine B assay; settings: HL-60, 48 h
# Summary of the method: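 Performed at NCI's 60-line screen. Cells grown in RPMI with 5% FBS and 2 mM L-glutamine, plated 5,000–40,000 cells/well and incubated 24 h at 37 °C before compound addition. DMSO stocks were diluted in medium with gentamicin, and five concentrations spanning 10^-4 to 10^-8 M were tested. Exposure was 48 h. Cells were fixed with TCA, stained with SRB, and read at 515 nm. GI50 taken from log dose-response curves as 50% reduction in net protein increase versus control.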
# [34] = tested on: NCI-H460; assay: Growth inhibition of human NCI-H460 cells incubated for 48 hrs by sulforhodamine B assay; settings: NCI-H460, 48 h; summary of the method: as §2
# [35] = tested on: UACC-257; assay: Growth inhibition of human UACC257 cells incubated for 48 hrs by sulforhodamine B assay; settings: UACC-257, 48 h; summary of the method: as §1
# [36] = tested on: NCI/ADR-RES; assay: Growth inhibition of human NCI/ADR-RES cells incubated for 48 hrs by sulforhodamine B assay; summary of the method: as §2
# [37] = tested on: SNB-19; assay: Growth inhibition of human SNB19 cells incubated for 48 hrs by sulforhodamine B assay; settings: SNB-19, 48 h; summary of the method: as §1
Structure (SMILES),EC50 [1],GI50 [2],GI50 [3],GI50 [4],GI50 [5],GI50 [6],GI50 [7],GI50 [8],GI50 [9],GI50 [10],GI50 [11],GI50 [12],GI50 [13],GI50 [14],GI50 [15],GI50 [16],GI50 [17],GI50 [18],GI50 [19],GI50 [20],other results
C=C1C(=O)O[C@@H]2[C@H]3O[C@]3(C)CC/C=C(/COC(=O)c3cc4ccccc4o3)CC[C@@H]12,2900 nM,1460 nM,5900 nM,16700 nM,1450 nM,1150 nM,660 nM,1770 nM,1070 nM,1630 nM,2430 nM,5520 nM,820 nM,2020 nM,1750 nM,1740 nM,1420 nM,1440 nM,1560 nM,1980 nM,GI50 [21]: 680 nM; GI50 [22]: 390 nM; GI50 [23]: 1680 nM; GI50 [24]: 12900 nM; GI50 [25]: 1660 nM; GI50 [26]: 2910 nM; GI50 [27]: 330 nM; GI50 [28]: 320 nM; GI50 [29]: 710 nM; GI50 [30]: 1880 nM; GI50 [31]: 1430 nM; GI50 [32]: 1780 nM; GI50 [33]: 1220 nM; GI50 [34]: 2000 nM; GI50 [35]: 1520 nM; GI50 [36]: 2590 nM; GI50 [37]: 3160 nM
C=C1C(=O)O[C@@H]2[C@H]3O[C@]3(C)CC/C=C(/COC(=O)c3cc4cc(F)ccc4[nH]3)CC[C@@H]12,2800 nM,1200 nM,7100 nM,11600 nM,1550 nM,2240 nM,1430 nM,2260 nM,1150 nM,1820 nM,2170 nM,2690 nM,1130 nM,1980 nM,1790 nM,1760 nM,1050 nM,1380 nM,1620 nM,1900 nM,GI50 [21]: 1650 nM; GI50 [22]: 1020 nM; GI50 [23]: 1890 nM; GI50 [24]: 3350 nM; GI50 [25]: 1670 nM; GI50 [26]: 3080 nM; GI50 [27]: 910 nM; GI50 [28]: 1500 nM; GI50 [29]: 2000 nM; GI50 [30]: 1770 nM; GI50 [31]: 1470 nM; GI50 [32]: 1850 nM; GI50 [33]: 2070 nM; GI50 [34]: 3040 nM; GI50 [35]: 2280 nM; GI50 [36]: 1980 nM; GI50 [37]: 5040 nM
C=C1C(=O)O[C@@H]2[C@H]3O[C@]3(C)CC/C=C(/COC(=O)/C=C/c3c[nH]c4ccccc34)CC[C@@H]12,700 nM,150 nM,1620 nM,1880 nM,260 nM,270 nM,180 nM,300 nM,180 nM,210 nM,190 nM,1730 nM,190 nM,400 nM,330 nM,230 nM,50 nM,150 nM,220 nM,1250 nM,GI50 [21]: 180 nM; GI50 [22]: 220 nM; GI50 [23]: 170 nM; GI50 [24]: 270 nM; GI50 [25]: 280 nM; GI50 [26]: 1270 nM; GI50 [27]: 70 nM; GI50 [28]: 180 nM; GI50 [29]: 30 nM; GI50 [30]: 310 nM; GI50 [31]: 170 nM; GI50 [32]: 190 nM; GI50 [33]: 250 nM; GI50 [34]: 1010 nM; GI50 [35]: 350 nM; GI50 [36]: 350 nM; GI50 [37]: 640 nM
